# Most compounds without a hit are left out; they make up all but 2.7% or so of the library.
# PAFAH1B2 inh = blocks human PAF acetylhydrolase 1b catalytic subunit 2; inhibition, % at 3.39 µM; 340,000 tested, 1.2% active; recombinant PAFAH1B2, FP-rhodamine activity probe, fluorescence polarization; P68402;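 active = inhibition above the mean of all tested compounds plus 3 SD, cut at about 24% in these data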;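 note: 0% = enzyme with DMSO and 100% = wells lacking PAFAH1B2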
# pPAFAH FP inh = pPAFAH (human) enzyme inhibition. AID 463082. recombinant pPAFAH, FP-rhodamine probe fluorescence polarization. inhibition, % at 3.39 µM. Q13093. 330,000 tested, 1.5% active;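 active = inhibition above the mean inhibition across the screen plus 3 SD, cut at about 25% in these data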;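 note: inhibitors block binding of the rhodamine activity-based probe so polarization drops; 0% = enzyme with DMSO and 100% = wells lacking pPAFAH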
# PAFAH2 inh = PAFAH2 (human) inhibition | Q99487 | recombinant PAFAH2, FP-rhodamine activity probe, fluorescence polarization | inhibition, % at 3.39 µM | 340,000 tested, 0.99% active | AID 492956;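 active = inhibition above the mean over all tested compounds plus 3 SD, cut at about 30% in these data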;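 note: inhibitors block probe labeling of enzyme so polarization drops; 0% = enzyme with DMSO and 100% = wells lacking PAFAH2 protein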
# ASAP1 inh = ASAP1 ArfGAP inhibition | Q9ULH1 | ASAP1-stimulated ARF1 GTP hydrolysis, GDP FP detection | 360,000 tested, 0.19% active | inhibition, % at 16.5 µM | AID 624377; in the data active = inhibition above about 25%;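 note: 0% = vehicle with enzyme and substrate and 100% = no enzyme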
# ARFGAP1 inhibitor = inhibits rat ARF GTPase activating protein 1. inhibition, % at 16.5 µM. Q62848. AID 651572. Arfgap1-stimulated ARF1 GTP hydrolysis, GDP FP detection. 360,000 tested, 0.26% active;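 active = inhibition above a per-plate limit, mean inhibition of low control wells plus 3 SD, cut at about 25% in these data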;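 note: 0% = DMSO wells with enzyme and 100% = wells lacking Arfgap1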
# Target sequence (Q62848 1-136 limits assumed): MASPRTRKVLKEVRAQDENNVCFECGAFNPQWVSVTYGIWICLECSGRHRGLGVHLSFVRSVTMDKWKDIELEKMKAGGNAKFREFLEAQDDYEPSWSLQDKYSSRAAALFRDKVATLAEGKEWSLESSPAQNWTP
#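 Material: rat Arfgap1 GAP domain (His6, aa 1-136), purified enzyme. Also added: human ARF1(Δ1-17)-GTP substrate. Compound dosing: 16.5 µM single point, 1.26% DMSO. Timing: enzyme reaction 120 min at 25 °C after 20 min preincubation. Signal: GDP detection by fluorescence polarization. Read-out basis: percent inhibition of GAP-stimulated GDP formation, scaled between DMSO and no-Arfgap1 medians.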
# PAFAH1B3 FP inh = blocks human PAF acetylhydrolase 1B catalytic subunit 3; Q15102; recombinant PAFAH1B3, FP-rhodamine probe, fluorescence polarization; inhibition, % at 3.39 µM; 340,000 tested, 0.28% active; AID 492972;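 active = inhibition above the screen-wide average of all tested compounds plus 3 SD, cut at about 25% in these data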;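 note: 0% = enzyme with DMSO only and 100% = wells lacking PAFAH1B3 protein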
# Target sequence (Q15102 whole entry, looked up): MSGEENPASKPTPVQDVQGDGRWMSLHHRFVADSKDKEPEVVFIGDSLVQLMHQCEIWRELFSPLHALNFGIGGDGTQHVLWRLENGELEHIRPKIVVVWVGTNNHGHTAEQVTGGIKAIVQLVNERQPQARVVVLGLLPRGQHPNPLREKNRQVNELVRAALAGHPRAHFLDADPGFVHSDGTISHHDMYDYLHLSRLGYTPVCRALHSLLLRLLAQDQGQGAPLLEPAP
# pPAFAH FP conf = confirmation of human plasma PAF acetylhydrolase (pPAFAH) inhibitors; shares compounds with pPAFAH FP inh; recombinant pPAFAH, FP-Rh probe fluorescence polarization; inhibition, % at 3.39 µM; 2,300 tested, 72% active; AID 463230;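 active = mean inhibition of the triplicate above the hit cutoff set for the earlier primary screen, cut at about 25% in these data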;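 note: 0% = enzyme with DMSO and 100% = wells lacking pPAFAH enzyme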
# An asterisk follows results filed as active; . = no result given.
SMILES,PAFAH1B2 inh,pPAFAH FP inh,PAFAH2 inh,ASAP1 inh,ARFGAP1 inhibitor,PAFAH1B3 FP inh,pPAFAH FP conf
CN(CC(=O)NCc1ccc(F)cc1)CC(=O)Nc1ccc(Cl)c(C(F)(F)F)c1,5.9,11.6,-3.0,4.7,16.7,-2.1,.
CCCCN1CC(COCc2ccccc2)Oc2cccc(Oc3ccc(F)cc3OC)c2S1(=O)=O (stereo not drawn),.,.,.,4.1,-11.2,.,.
O=c1c(O)c(-c2cc(O)c(O)c(O)c2)oc2cc(O)cc(O)c12,32.4*,66.1*,8.6,8.1,11.3,40.9*,81.5*
COC(=O)[C@]12CCCCC=C1N(Cc1ccc(Cl)cc1Cl)C(=O)[C@H](CC(=O)N1CCN(C(=O)C3CC3)CC1)C2,.,.,.,-20.5,-4.2,.,.
CCCCCCc1c(C)c2ccc(OCC(=O)N[C@@H](Cc3ccccc3)C(=O)O)cc2oc1=O,13.5,38.3*,16.1,-10.1,-15.1,6.9,20.6
O=C(Oc1ccc(-c2ccccc2)cc1)N1CCOCC1,5.3,94.3*,32.2*,-3.6,-5.6,-2.1,97.9*
Cc1ccc(S(=O)(=O)NCC(=O)NCC2COc3ccccc3O2)cc1C (stereo not drawn),8.2,2.9,4.2,8.1,7.1,6.9,.
COCc1[nH]nc2c1C(c1ccc(C)cc1)N(Cc1ccccc1)C2=O (stereo not drawn),.,.,.,9.6,1.2,.,.
O=C(c1cc(S(=O)(=O)N2CCOCC2)c(Cl)cc1Cl)N1CCCCC1CO (stereo not drawn),0.3,46.5*,-4.9,-11.1,-3.8,-0.1,2.6
C[C@@H]1CN([C@@H](C)CO)C(=O)CCCn2cc(nn2)CO[C@H]1CN(C)C(=O)Cc1ccccc1,.,.,.,0.2,-4.3,.,.
C/C(=N\NC(=S)NCc1ccccc1)c1ccc(Cl)s1,1.5,17.5,-5.4,-4.7,7.3,2.1,.
Cc1ccc2nc(/C(C#N)=C/c3ccc(O)c(O)c3)[nH]c2c1,23.5,65.4*,27.2,7.5,4.8,46.6*,78.9*
O=C(Nc1cccc(C(F)(F)F)c1)Nc1ccc2nc([C@@H]3O[C@H](CO)[C@@H](O)[C@H](O)[C@H]3O)[nH]c2c1,.,.,.,3.1,2.4,.,.
COc1ccc(CCn2c(C)cc(C(=O)CSc3nc(N)cc(=O)[nH]3)c2C)cc1,0.9,35.3*,-4.2,5.5,0.3,-1.9,31.2*
COc1cc(/C=C2/C(=O)NN(c3ccc(C)c(Cl)c3)C2=O)cc([N+](=O)[O-])c1O,21.5,.,25.4,-2.0,-10.6,21.2,.
Cc1ccc(N2NC(=O)/C(=C\c3cc4c(cc3[N+](=O)[O-])OCO4)C2=O)cc1C,16.2,47.6*,50.4*,5.7,-7.0,6.7,14.8
CC(=O)N1CCN(c2nc(-c3ccco3)c3c(c2C#N)CC(C)(C)SC3)CC1,4.5,16.5,13.7,-5.1,-7.5,1.7,.
N=c1oc2ccc(Br)cc2cc1C(=O)NCc1ccccc1,3.5,4.9,-0.1,-1.5,8.7,-2.2,.
CCOC(=O)c1ccccc1NC(=O)COC(=O)CC1CCCCC1,-1.0,1.7,0.9,-9.6,6.0,1.6,.
CC(/C=C1\SC(=S)N(c2ccc(C(=O)O)cc2)C1=O)=C\c1ccccc1,2.4,35.2*,9.8,-4.7,-22.2,4.3,28.1*
O=C(COC(=O)CCc1ccccc1)Nc1ccccc1OC(F)F,17.1,12.8,16.2,5.5,-1.5,-1.0,.
Cc1cc(C(=O)CN2C(=O)NC3(CCCc4sccc43)C2=O)c(C)n1-c1ccc(Cl)cc1 (stereo not drawn),1.7,40.0*,2.1,5.1,-1.1,-3.6,41.5*
Nc1ccc(O)cc1C(=O)OCC(=O)c1ccc(C2CCCCC2)cc1,6.2,50.6*,11.9,1.6,2.7,4.8,25.6*
Cc1ccc(Cl)cc1NC(=O)c1cc2ccccc2cc1O,1.9,35.2*,2.4,-7.5,-18.0,4.0,14.1
CCOC(=O)c1c(-c2ccc(F)cc2)csc1NC(=O)C1CC=CCC1C(=O)O (stereo not drawn),7.2,-6.0,9.6,-8.7,3.8,5.0,.
N=C1SC(c2ccccc2)C(=O)N1c1ncc(Cc2ccccc2Cl)s1 (stereo not drawn),13.3,58.3*,25.3,-0.2,-12.4,-0.5,71.0*

# Screening results from PubChem BioAssay.
